The term IC50 denotes the concentration that gives 50% inhibition. The term CC50 denotes the concentration giving 50% cytotoxicity.

This is an account of results in ChEMBL document CHEMBL3856220, “Synthesis and antileishmanial activity of C7- and C12-functionalized dehydroabietylamine derivatives” (Eur J Med Chem, 2016).

Data set [1] deals with Leishmania donovani. Briefly: Leishmanicidal activity against promastigote form of Leishmania donovani MHOM/IN/80/DD8 after 48 hrs by resazurin dye-based fluorometric method. Type of data set: functional. The following applies: MHOM/IN/80/DD8, 48 h. The method, boiled down: (§1)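 Promastigotes grown in Schneider's medium with 10% heat-inactivated FBS at 26 °C. 2.5×10^5 parasites/well. DMSO stocks at 100 mg/mL, diluted 1:2 in medium to final 100–0.78 µg/mL. 48 h at 26 °C, then 2.5 mM resazurin (20 µL) for 3 h. Fluorescence read at ex 535/em 590 nm, with growth inhibition corrected for signal-to-noise. Triplicates; IC50 by probit analysis.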
For orientation: The colour change of resazurin is a common sign of viable cells or microbes.

Data set [2] in a line: Cytotoxicity against mouse J774 cells assessed as reduction of cell viability after 48 hrs by resazurin dye-based fluorometric method. Type of data set: toxicity. The method, boiled down:
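J774 murine macrophages grown in RPMI-1640 with 10% heat-inactivated FBS, penicillin/streptomycin, 37 °C, 5% CO2, and harvested mechanically at pre-confluence. Seeded at 5×10^4 cells/well and allowed to attach 2 h. Compound added at 100–0.78 µg/mL (1:2 series, final), 48 h exposure. Resazurin 2.5 mM (20 µL) then 3 h, fluorescence read. Triplicates. CC50 = 50% viability loss versus untreated.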

Data set [3] can be described thus: Selectivity index, ratio of CC50 for mouse J774 cells to IC50 for promastigote form of Leishmania amazonensis MHOM/Br/79/Maria. Type of data set: functional. The method, boiled down:
(§2)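 Selectivity index computed as CC50 from the J774 resazurin viability assay divided by IC50 from the matching promastigote or intracellular amastigote resazurin assay.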

The nature of data set [4]: Selectivity index, ratio of CC50 for mouse J774 cells to IC50 for promastigote form of Leishmania guyanensis 141/93. Type of data set: functional. The method, boiled down: as §2
A short description of data set [5]: Selectivity index, ratio of CC50 for mouse J774 cells to IC50 for promastigote form of Leishmania donovani MHOM/IN/80/DD8. Type of data set: functional. The method, boiled down: as §2
Data set [6] concerns Leishmania amazonensis. Briefly: Leishmanicidal activity against amastigote form of Leishmania amazonensis MHOM/Br/79/Maria infected in mouse J774 cells after 48 hrs by resazurin dye-based fluorometric method. The following applies: J774, 48 h. Type of data set: functional, cell-based. The method, boiled down:
(§3)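 5×10^4 macrophages in RPMI-1640 infected with 5×10^5 promastigotes. L. infantum infection was 48 h at 37 °C; L. amazonensis was 24 h at 33 °C then 24 h at 37 °C. Free parasites washed off with RPMI-HEPES pH 7.4. Compound at 100–0.78 µg/mL (final), 48 h at 37 °C. Cells lysed with 0.02% SDS, then 3 days at 26 °C in Schneider's medium. Resazurin 3 h, fluorescence read. Triplicates; IC50 by probit analysis.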

In data set [7] the test system is Leishmania infantum. Kind of data set: Leishmanicidal activity against promastigote form of Leishmania infantum MCAN/ES/96/BCN150 after 48 hrs by resazurin dye-based fluorometric method. Type of data set: functional. The conditions noted are these: MCAN/ES/96/BCN150, 48 h. The essentials: as §1
Data set [8] deals with Leishmania infantum. Kind of data set: Leishmanicidal activity against amastigote form of Leishmania infantum MCAN/ES/96/BCN150 infected in mouse J774 cells after 48 hrs by resazurin dye-based fluorometric method. Type of data set: functional, cell-based. The following applies: MCAN/ES/96/BCN150, J774, 48 h. The essentials:
as §3

Data set [9] is described as follows: Selectivity index, ratio of CC50 for mouse J774 cells to IC50 for promastigote form of Leishmania infantum MCAN/ES/96/BCN150. Type of data set: functional. The essentials: as §2
Data set [10] is described as follows: Selectivity index, ratio of CC50 for mouse J774 cells to IC50 for amastigote form of Leishmania amazonensis MHOM/Br/79/Maria infected in mouse J774 cells. Type of data set: functional. The essentials: as §2
The test system of another data set is Leishmania guyanensis. Briefly: Leishmanicidal activity against promastigote form of Leishmania guyanensis 141/93 after 48 hrs by resazurin dye-based fluorometric method. Type of data set: functional. The following applies: 141/93, 48 h. The essentials:
as §1

Data set [11] in a line: Selectivity index, ratio of CC50 for mouse J774 cells to IC50 for amastigote form of Leishmania infantum MCAN/ES/96/BCN150 infected in mouse J774 cells. Type of data set: functional. The essentials:
as §2

Data set [12] deals with Leishmania amazonensis. Briefly: Leishmanicidal activity against promastigote form of Leishmania amazonensis MHOM/Br/79/Maria after 48 hrs by resazurin dye-based fluorometric method. Type of data set: functional. The method, boiled down:
as §1

Data set [13] concerns Leishmania infantum. Kind of data set: Potency index, ratio of miltefosine IC50 to compound IC50 for amastigote form of Leishmania infantum MCAN/ES/96/BCN150 infected in mouse J774 cells. Type of data set: functional.
Data set [14] has as its system Leishmania infantum. Briefly: Antileishmanial activity against amastigote form of Leishmania infantum MCAN/ES/2001/UCM-10 infected in mouse J774.2 cells after 72 hrs by Giemsa staining-based assay. Type of data set: functional, cell-based. The conditions noted are these: MCAN/ES/2001/UCM-10, J774.2, 72 h.
The test system of the next data set is Leishmania braziliensis. Kind of data set: Antileishmanial activity against amastigote form of Leishmania braziliensis MHOM/BR/1975/M2904 infected in mouse J774.2 cells after 72 hrs by Giemsa staining-based assay. Type of data set: functional, cell-based. The following applies: MHOM/BR/75/M2904, J774.2, 72 h.
In data set [15] the test system is Leishmania donovani. Briefly: Antileishmanial activity against promastigote form of Leishmania donovani after 48 hrs by Alamar blue assay. Type of data set: functional. The method, boiled down:
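Promastigotes grown at 26 °C in Schneider's insect medium with 10% heat-inactivated FBS and penicillin/streptomycin, seeded at 2.5×10^5/well. Exposed to 1:2 serial dilutions (100–0.78 µg/mL final; DMSO stocks) for 48 h at 26 °C, then 2.5 mM resazurin added for 3 h. Fluorescence read at 535/590 nm; inhibition relative to untreated minus background. Triplicates; IC50 by probit; miltefosine reference.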

As to `CC(C)c1cc2c(cc1[N+](=O)[O-])[C@@]1(C)CCC[C@@](C)(CNC(=O)c3ccccc3)[C@@H]1CC2=O`, the IC50 in the data set on Leishmania donovani [1] was 5.4 µM; in the data set with Leishmania amazonensis [6] it was 3.7 µM; in the data set on Leishmania infantum [7] it was 23.9 µM; in the data set with Leishmania infantum [8], 17.5 µM; with Leishmania guyanensis it was 38.5 µM; in the data set with Leishmania amazonensis [12], 12.2 µM. Moreover, the CC50 at 48 h in data set [2] was > 200 µM. Also, the “Ratio CC50/IC50” value in [3] is given as >16; in data set [4], >5; in data set [5] it was >37; in data set [9], >8; in [10], >54; in data set [11], >11.
For the molecule `CC(C)c1ccc2c(c1)C(=O)C[C@H]1[C@](C)(CNC(=O)c3ccccc3)CCC[C@]21C`, the IC50 in the data set with Leishmania donovani [1] amounted to 4 µM; in the data set on Leishmania amazonensis [6] it was 3 µM; in the data set on Leishmania infantum [7], 8.7 µM; in the data set on Leishmania infantum [8], 2.5 µM; in the data set on Leishmania guyanensis, 8.6 µM; in the data set on Leishmania amazonensis [12] it was 4.9 µM. Moreover, the CC50 at 48 h in data set [2] was > 200 µM. The “Ratio CC50/IC50” value is >41 in data set [3]; >23 in data set [4]; >50 in data set [5]; >23 in data set [9]; >67 in [10]; >80 in [11]. Besides, the “Ratio IC50” value with Leishmania infantum [13] came to 23.
For `CC(C)c1cc2c(cc1[N+](=O)[O-])[C@@]1(C)CCC[C@@](C)(CNC(=O)c3ccccc3)[C@@H]1CC2`, the IC50 is 3.2 µM in the data set with Leishmania donovani [1]; 3.5 µM in the data set with Leishmania amazonensis [6]; 11.1 µM in the data set with Leishmania infantum [7]; 3.3 µM in the data set on Leishmania infantum [8]; 94.5 µM in the data set with Leishmania guyanensis; 20.7 µM with Leishmania amazonensis [12]. In addition, the CC50 at 48 h in [2] was > 200 µM. Also, the “Ratio CC50/IC50” value in data set [3] is >10; in data set [4], >2; in data set [5] it was >62; in [9], >18; in [10] it was >57; in data set [11], >61. The “Ratio IC50” value with Leishmania infantum [13] came to 18.
Consider `CC(=O)NC[C@]1(C)CCC[C@]2(C)c3ccc(C(C)C)cc3CC[C@@H]12`, for which, in data set [2], the CC50 at 48 h is 21.6 µM.
With `CC(C)c1ccc2c(c1)CC[C@H]1[C@](C)(CNC(=O)c3ccccc3)CCC[C@]21C`, the IC50 with Leishmania donovani [1] was determined as 2.2 µM; with Leishmania amazonensis [6], 5 µM; in the data set on Leishmania infantum [7], 3.1 µM; in the data set on Leishmania infantum [8], 4.7 µM; with Leishmania guyanensis, 20.4 µM; with Leishmania amazonensis [12] it was 3.7 µM. Further, the CC50 at 48 h in data set [2] is > 200 µM. In addition, the “Ratio CC50/IC50” value was >54 in [3]; >10 in [4]; >90 in data set [5]; >64 in data set [9]; >40 in data set [10]; >42 in data set [11].
`COC(=O)C[C@@]1(C)CCC[C@]2(C)c3cc(O)c(C(C)C)cc3CC[C@@H]12`: the IC50 with Leishmania infantum [14] and with Leishmania braziliensis was 22.3 to 35 µM each time.
Take `CC(=O)NC[C@]1(C)CCC[C@]2(C)c3ccc(C(C)C)cc3C(=O)C[C@@H]12`: the CC50 at 48 h in data set [2] was 72.3 µM.
On to `CC(=O)NC[C@]1(C)CCC[C@]2(C)c3ccc(C(C)C)cc3-c3[nH]c4ccc(F)cc4c3[C@@H]12`, for which the values for the IC50 in the data set on Leishmania donovani [1], in the data set on Leishmania infantum [7] and in the data set with Leishmania amazonensis [12] were 2.8 µM, 1.5 µM and 4 µM, respectively. Moreover, in data set [2], the half-maximal cytotoxic concentration (CC50) at 48 h came to 28.8 µM. Moreover, the “Ratio CC50/IC50” value was found to be 7.2 in [3], 10.3 in data set [5] and 19.2 in data set [9].
As to `CC(=O)NC[C@]1(C)CCC[C@]2(C)c3cc([N+](=O)[O-])c(C(C)C)cc3C(=O)C[C@@H]12`, the cytotoxic concentration (CC50) at 48 h in data set [2] stood at 39.2 µM.
As to `COC(=O)C[C@]1(C)CCC[C@]2(C)c3cc(O)c(C(C)C)cc3CC[C@@H]12`, the IC50 in the data set with Leishmania infantum [14] and in the data set with Leishmania braziliensis was 22.3 to 35 µM each time.
On to `CC(=O)NC[C@]1(C)CCC[C@]2(C)c3cc([N+](=O)[O-])c(C(C)C)cc3CC[C@@H]12`, for which the CC50 at 48 h in [2] is 13.7 µM.
The same measure, in the same setting: the result for `CC(C)c1ccc2c(c1)CC[C@H]1[C@](C)(CN)CCC[C@]21C` reads 14.5 µM.
In the data set with Leishmania donovani [15], `CC(C)c1cc2c(cc1O)[C@@]1(C)CCCC(C)(C)[C@@H]1CC2` [FERRUGINOL] showed an IC50 of 12.2 µM.
For the molecule `CCCCCCCCCCCCCCCCOP(=O)([O-])OCC[N+](C)(C)C` [MILTEFOSINE], the IC50 in the data set on Leishmania donovani [1] stood at 0.15 µM; with Leishmania amazonensis [6], 16.5 µM; in the data set on Leishmania infantum [7], 3.4 µM; in the data set with Leishmania infantum [8], 58.1 µM; with Leishmania guyanensis, 18.2 µM; in the data set on Leishmania amazonensis [12], 47.7 µM. For the same molecule, the CC50 at 48 h in [2] was found to be 136 µM. Further, the “Ratio CC50/IC50” value in data set [3] is 2.9; in data set [4], 7.5; in [5], 909; in [9] it was 40.1; in data set [10] it was 8.2; in data set [11], 2.3.
